Screens deposited in PubChem BioAssay by several laboratories.
Lmaj promast: Leishmania major promastigote growth inhibition; Leishmania major promastigotes, resazurin fluorescence viability; 200,000 compounds, 9% hits; AID 1063; inhibition, % at 10 µM; in the data active = inhibition above about 50%;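 note: promastigotes grown with compound for 44 hours at 28 °C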
T cruzi inh: T. cruzi replication inhibition; T. cruzi beta-gal in NIH3T3, luminescence, 90 h; inhibition, % (concentration not given with the values); 300,000 compounds, 1.4% hits;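 active = mean inhibition across valid replicates above about 55%, limit read from the data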;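 note: signal also drops with host cell toxicity which is not excluded here; higher percent means less beta-gal luminescence so fewer parasites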
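Assay system: NIH/3T3 fibroblasts plus reporter T. cruzi. Amount: NIH/3T3 cells, 5,000 per well. Buffer or medium: DMEM, 2% fetal bovine serum. Doses: compound pinned at 50 nL/well, DMSO. Schedule: ≥90 h infection period, 3 h prior cell attachment. Signal: luminescent β-galactosidase signal after 60 min lysis. Read-out: parasite load inhibition, %.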
DTT redox prof: compounds producing H2O2 with reducing agent – biochemical, NIH compound library profiling, artefact control for MLSCN library redox annotation, primary screen | 200,000 compounds, 0.03% hits | AID 878 | activation, % at 10 µM | DTT-dependent redox cycling H2O2, phenol red/HRP absorbance; 100% = 100 µM peroxide control, 0% = buffer;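 active = activation of at least 50% relative to the plate's high and low controls in the primary single-dose screen; inactive = activation below 50%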;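 note: compound incubated with DTT at 0.8 mM final as the reducing agent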
MPTP inh: inhibitors of mitochondrial permeability transition pore; isolated mouse mitochondria, Ca2+ swelling absorbance, 30 min; inhibition, % at 10 µM; 360,000 compounds, 1.4% hits;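 active = inhibition of 50% or more, scaled per plate between neutral and stimulator controls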
Hep lipid drop: modulators of hepatic lipid droplet formation. AML12 mouse hepatocytes, oleate lipid droplets, BODIPY imaging. inhibition, % at 6.5 µM. 240,000 compounds, 0.4% hits;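 active = lipid droplet intensity inhibited by at least 50%, with more than 500 cells counted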
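Test system: AML12 hepatocytes (mouse); reagent: oleate loading, 100 µM; dosing: one dose, 6.5 µM compound; incubation: overnight exposure; signal: fluorescence imaging, 20x objective, two fields per well; read-out basis: % inhibition of corrected integrated BODIPY droplet signal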
A number is an active result. Many of the other results were omitted from the sample, so hits are more common in it than they were.

How did CCc1ccc(NC(=O)N(Cc2ccco2)C(C)c2cccs2)cc1 (stereo unspecified) do in these assays?
Lmaj promast: 69.7; T cruzi inh: inactive; DTT redox prof: inactive; MPTP inh: inactive

Results for O=C(Oc1c(CN2CCOCC2)cc(Cl)c2cccnc12)c1cccs1 ?
Lmaj promast: 100; T cruzi inh: inactive; DTT redox prof: inactive; MPTP inh: inactive; Hep lipid drop: inactive

Results for CC(=O)N1CCCc2cc(S(=O)(=O)N(C)Cc3ccccc3)ccc21 ?
Lmaj promast: 61; T cruzi inh: inactive; DTT redox prof: inactive; MPTP inh: inactive; Hep lipid drop: inactive

What do the screens show for `CCC(C)c1ccccc1NC(=O)CN1CCN(C/C=C/c2ccccc2)CC1` (stereo unspecified)?
Lmaj promast: 96; T cruzi inh: inactive; DTT redox prof: inactive; MPTP inh: inactive; Hep lipid drop: inactive

What do the screens show for `COc1cccc(OCc2nnc(SCC(=O)NCc3ccco3)n2CCc2ccccc2)c1`?
Lmaj promast: 91; T cruzi inh: inactive; DTT redox prof: inactive; MPTP inh: inactive

Results for Cc1cc(-n2cccn2)ccc1CN1CCN(C2CCCC2)C(CCO)C1 (stereo unspecified) ?
Lmaj promast: 64; T cruzi inh: inactive; DTT redox prof: inactive; MPTP inh: inactive; Hep lipid drop: inactive

How did COc1ccc([N+](=O)[O-])cc1NC(=O)Nc1ccc(OC)c(OC)c1 do in these assays?
Lmaj promast: inactive; T cruzi inh: inactive; DTT redox prof: inactive; MPTP inh: inactive; Hep lipid drop: inactive

Results for COC(=O)c1ccc(COc2cc(O)c3c(c2)OC(C)(C)CC3=O)cc1 ?
Lmaj promast: inactive; T cruzi inh: inactive; DTT redox prof: inactive; MPTP inh: inactive; Hep lipid drop: inactive

How did O=C(NC1CCCCC1)C(c1cccnc1)N(C(=O)CCl)c1ccc(F)cc1 (stereo unspecified) do in these assays?
Lmaj promast: 78; T cruzi inh: inactive; DTT redox prof: inactive; MPTP inh: inactive; Hep lipid drop: inconclusive

How did Cc1ccc([N+](=O)[O-])cc1S(=O)(=O)Nc1ccccn1 do in these assays?
Lmaj promast: inactive; T cruzi inh: inactive; DTT redox prof: inactive; MPTP inh: inactive; Hep lipid drop: inactive

How did CN(Cc1ccc2c(c1)OCO2)C(=O)c1cc(-c2ccccc2)c(N2CCOCC2)s1 do in these assays?
MPTP inh: inactive

What do the screens show for `Cc1ccc(Oc2ncccc2N)c2c1CCC2`?
T cruzi inh: inactive; MPTP inh: inactive; Hep lipid drop: inactive

How did CC(C)CC(=O)NC(=S)NCCc1ccccc1 do in these assays?
Lmaj promast: inactive; T cruzi inh: inactive; DTT redox prof: inactive; MPTP inh: inactive

How did COc1ccccc1OCC(=O)N/N=C/C=C/c1ccc([N+](=O)[O-])o1 do in these assays?
Lmaj promast: 100; T cruzi inh: 58; DTT redox prof: inactive; MPTP inh: inactive; Hep lipid drop: inactive

How did COc1ccc(-c2ncc(CN3CCN(CCC(C)C)C(CCO)C3)cn2)cc1 (stereo unspecified) do in these assays?
Lmaj promast: inactive; T cruzi inh: 61.3; DTT redox prof: inactive; MPTP inh: inactive; Hep lipid drop: inactive

Results for COC(=O)CSC1=C(C#N)C(c2ccc3c(c2)OCO3)C2=C(CCCC2=O)N1 (stereo unspecified) ?
Lmaj promast: inactive; T cruzi inh: inactive; DTT redox prof: inactive; MPTP inh: inactive; Hep lipid drop: inactive

Results for COc1ccc(/C=c2\s/c(=C(/C#N)C(=O)NCc3ccco3)n(-c3ccccc3)c2=O)cc1 ?
Lmaj promast: 62; T cruzi inh: inactive; DTT redox prof: inactive; MPTP inh: inactive; Hep lipid drop: inactive

How did Cc1ccc(/C=N/NC(=O)CNC(=O)c2cccc([N+](=O)[O-])c2C)o1 do in these assays?
Lmaj promast: inactive; T cruzi inh: inactive; DTT redox prof: inactive; MPTP inh: inactive; Hep lipid drop: inactive

What do the screens show for `CCc1ccc2c(CC(=O)NNC(=O)c3ccncc3)coc2c1`?
MPTP inh: inactive

Results for OC(CSc1c(Cl)cccc1Cl)CN1CCN(c2ccccc2F)CC1 (stereo unspecified) ?
Lmaj promast: inactive; T cruzi inh: inactive; DTT redox prof: inactive; MPTP inh: inactive; Hep lipid drop: inactive

How did CCOc1c(Cl)cc(CNCC(C)C)cc1OC do in these assays?
Lmaj promast: 80; T cruzi inh: inactive; DTT redox prof: inactive; MPTP inh: inactive; Hep lipid drop: inactive

How did CCc1ccc(NC(=S)NC2CCN(Cc3ccccc3)CC2)cc1 do in these assays?
Lmaj promast: 96; T cruzi inh: inactive; DTT redox prof: inactive; MPTP inh: inactive; Hep lipid drop: inactive

What do the screens show for `O=C1COc2ccc(C(=O)COC(=O)c3ccc(Cl)cc3[N+](=O)[O-])cc2N1`?
T cruzi inh: inactive; MPTP inh: inactive

Results for Cc1ccc(S(=O)(=O)N2CCN(C3CCC(c4ccccc4)CC3)CC2)cc1 (stereo unspecified) ?
Lmaj promast: 96; T cruzi inh: inactive; DTT redox prof: inactive; Hep lipid drop: inactive

Results for CC(/C=C1\SC(=S)N(NS(=O)(=O)c2ccccc2)C1=O)=C\c1ccccc1 ?
T cruzi inh: inactive; MPTP inh: inactive; Hep lipid drop: inactive

Results for O=C1ON=C(c2ccccc2)/C1=C/c1ccc(O)cc1 ?
T cruzi inh: inactive; MPTP inh: inactive; Hep lipid drop: inactive

What do the screens show for `C/C(=N\NC(=O)c1cc(-c2cccc([N+](=O)[O-])c2)n[nH]1)c1ccccc1O`?
Lmaj promast: inactive; T cruzi inh: 61; DTT redox prof: inactive; MPTP inh: inactive; Hep lipid drop: inactive

How did COc1ccc(C(=O)C2CCCN(C/C=C/c3ccccc3OC)C2)c(OC)c1 (stereo unspecified) do in these assays?
Lmaj promast: 50; T cruzi inh: inactive; DTT redox prof: inactive; MPTP inh: inactive; Hep lipid drop: inactive

Results for COc1ccc(C(c2nnnn2C(C)(C)C)N2CCN(c3nc4ccccc4s3)CC2)cc1 (stereo unspecified) ?
Lmaj promast: 57; T cruzi inh: inactive; DTT redox prof: inactive; MPTP inh: inactive

Results for COc1cccc(OCCOCCOc2ccc(C)cc2[N+](=O)[O-])c1 ?
Lmaj promast: inactive; T cruzi inh: inactive; DTT redox prof: inactive; MPTP inh: inactive; Hep lipid drop: inactive

How did Cc1[nH]c2ccccc2c1SCC(=O)N1CCCc2ccccc21 do in these assays?
Lmaj promast: 99.5; T cruzi inh: inactive; DTT redox prof: inactive; MPTP inh: inactive; Hep lipid drop: inactive

Results for COc1ccccc1C(c1nnnn1Cc1ccccc1)N1CCN(c2nc3ccccc3s2)CC1 (stereo unspecified) ?
Lmaj promast: 91; T cruzi inh: inactive; DTT redox prof: inactive; MPTP inh: inactive

What do the screens show for `COc1ccc(-c2[nH]ncc2/C=C(/C#N)C(=O)NC2CCCCC2)cc1`?
Lmaj promast: 66; T cruzi inh: inactive; DTT redox prof: inactive; MPTP inh: inactive; Hep lipid drop: inactive

Results for O=C(Nc1nc(COc2ccccc2)cs1)c1ccccc1F ?
Lmaj promast: inactive; T cruzi inh: inactive; DTT redox prof: inactive; MPTP inh: inactive; Hep lipid drop: inactive

Results for CCN(CC)CC#CCC(O)(c1ccccc1)C1CCCC1 (stereo unspecified) ?
Lmaj promast: 73; T cruzi inh: 59; DTT redox prof: inactive; MPTP inh: inactive; Hep lipid drop: inactive

How did Cc1nc2ccc([N+](=O)[O-])cc2s1 do in these assays?
Lmaj promast: inactive; T cruzi inh: inactive; DTT redox prof: inactive; MPTP inh: inactive; Hep lipid drop: inactive

How did c1ccc(-c2nc(NCCCn3ccnc3)c3oc4ccccc4c3n2)cc1 do in these assays?
Lmaj promast: 100; T cruzi inh: inactive; DTT redox prof: inactive; MPTP inh: inactive
